Experiments:
MCF7 = experiment: Growth inhibition of human MCF7 cells after 72 hrs by MTT assay; assay type: functional; conditions: MCF7, 72 h
PC-3 = experiment: Growth inhibition of human PC3 cells after 72 hrs by MTT assay; assay type: functional; conditions: PC-3, 72 h
SK-MEL-28 = experiment: Growth inhibition of pro-apoptotic stimuli-resistant human SK-MEL-28 cells after 72 hrs by MTT assay; assay type: functional; conditions: SK-MEL-28, 72 h
Method in brief: (§1)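 Cells seeded at 10,000 to 40,000 cells/mL depending on cell type and allowed to attach for 24 h. They were then cultured 72 h with or without compound (untreated control). Living cells were measured by MTT reduction to formazan, read at 570 nm against a 630 nm reference. GI50 was derived from the growth levels.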

[1] = Growth inhibition of pro-apoptotic stimuli-sensitive human Hs683 cells after 72 hrs by MTT assay; assay type: functional; conditions: Hs 683, 72 h; method in brief: as §1
B16-F10 = experiment: Growth inhibition of pro-apoptotic stimuli-sensitive mouse B16F10 cells after 72 hrs by MTT assay; assay type: functional; conditions: B16-F10, 72 h; method in brief: as §1
T98G = experiment: Growth inhibition of pro-apoptotic stimuli-resistant human T98G cells after 72 hrs by MTT assay; assay type: functional; method in brief: as §1
[2] = Growth inhibition of pro-apoptotic stimuli-resistant human U373 cells after 72 hrs by MTT assay; assay type: functional, U-373MG ATCC; conditions: U373 MG; method in brief: as §1
A549 = experiment: Growth inhibition of pro-apoptotic stimuli-resistant human A549 cells after 72 hrs by MTT assay; assay type: functional; conditions: A549, 72 h; method in brief: as §1
[3] = Chemical stability of the compound at pH 5 to 7.4; assay type: physicochemical; conditions: buffer

Row | GI50 (MCF7) [µM] | GI50 (PC-3) [µM] | GI50 (SK-MEL-28) [µM] | GI50 (B16-F10) [µM] | GI50 (A549) [µM] | Stability [3] [days] | Compound | GI50 [1] [µM] | GI50 (T98G) [µM] | GI50 [2] [µM]
1 | > 100 | > 100 | > 100 | 86 | > 100 | – | CC(=O)O[C@@H]1[C@@H](OC(C)=O)[C@H](O)[C@@]2(O)CCN3C(=O)c4cc5c(cc4[C@H]1[C@H]32)OCO5 | > 100 | > 100 | > 100
2 | 5 | 5 | 4 | 8 | 32 | – | O=C(O[C@H]1[C@H]2c3cc4c(cc3CN3CCC(=C[C@@H]1O)[C@H]23)OCO4)c1ccccc1 | 4 | 32 | 0.6
3 | 35 | > 100 | 47 | 30 | 57 | – | CC(=O)O[C@H]1[C@H]2c3cc4c(cc3C(=S)N3CCC(=C[C@@H]1OC(C)=O)[C@H]23)OCO4 | 52 | 57 | 46
4 | 96 | > 100 | > 100 | > 100 | > 100 | – | O=C1c2cc3c(cc2[C@@H]2[C@H](O)[C@@H](O)[C@H](O)[C@@]4(O)CCN1[C@@H]24)OCO3 | > 100 | > 100 | > 100
5 | > 100 | > 100 | > 100 | > 100 | > 100 | – | CC(=O)O[C@@H]1[C@@H](OC(C)=O)[C@H](OC(C)=O)[C@@]2(O)CCN3C(=O)c4cc5c(cc4[C@H]1[C@H]32)OCO5 | > 100 | > 100 | > 100
6 | > 100 | > 100 | > 100 | 83 | > 100 | – | CC(=O)O[C@@H]1[C@@H](OC(C)=O)[C@H](OC(C)=O)C2=CCN3C(=O)c4cc5c(cc4[C@H]1[C@@H]23)OCO5 | > 100 | > 100 | > 100
7 | 24 | 18 | 26 | 22 | 15 | – | CC(C)[Si](O[C@H]1C=C2CCN3Cc4cc5c(cc4[C@H]([C@@H]1O)[C@@H]23)OCO5)(C(C)C)C(C)C | 22 | 11 | 13
8 | 20 | 11 | 29 | 24 | 54 | – | O=C(O[C@H]1[C@H]2c3cc4c(cc3CN3CCC(=C[C@@H]1OC(=O)c1ccccc1)[C@H]23)OCO4)c1ccccc1 | 10 | 54 | 1
9 | 23 | 34 | 60 | 21 | 70 | – | O=C(O[C@H]1C=C2CCN3Cc4cc5c(cc4[C@H]([C@@H]1O)[C@@H]23)OCO5)c1ccccc1 | 6 | 70 | 1
10 | 27 | 26 | 34 | 30 | 18 | – | CC(=O)O[C@H]1[C@H]2c3cc4c(cc3CN3CCC(=C[C@@H]1O[Si](C(C)C)(C(C)C)C(C)C)[C@H]23)OCO4 | 36 | 6 | 15
11 | 32 | 29 | 35 | 28 | 26 | 3 | CCCCCCCCCCCCCCCC(=O)O[C@H]1[C@H]2c3cc4c(cc3CN3CCC(=C[C@@H]1O)[C@H]23)OCO4 | 27 | 7 | 24
12 | 74 | 97 | > 100 | 57 | 67 | – | O[C@H]1C=C2CCN3Cc4cc5c(cc4[C@H]([C@@H]1OCc1ccccc1)[C@@H]23)OCO5 | 80 | 34 | 50
13 | 16 | 38 | 33 | 8 | 24 | – | O=c1c2cc3c(cc2c2cccc4c2n1CC4)OCO3 | 14 | 24 | 4
14 | 22 | 41 | 43 | 29 | 4 | – | CCC(=O)O[C@H]1[C@H]2c3cc4c(cc3CN3CCC(=C[C@@H]1OC(=O)CC)[C@H]23)OCO4 | 8 | 0.6 | 3
15 | 4 | 4 | 4 | 2 | 0.9 | – | O[C@H]1[C@H]2c3cc4c(cc3CN3CCC(=C[C@@H]1O)[C@H]23)OCO4 [LYCORINE] | 0.9 | 3 | 3

The remaining lines, values behind:

Row | Compound | GI50 (MCF7) [µM] | GI50 (PC-3) [µM] | GI50 (SK-MEL-28) [µM] | GI50 (B16-F10) [µM] | GI50 (A549) [µM] | Stability [3] [days] | GI50 [1] [µM] | GI50 (T98G) [µM] | GI50 [2] [µM]
16 | CC(=O)O[C@H]1[C@H]2c3cc4c(cc3C(=O)N3CCC(=C[C@@H]1OC(C)=O)[C@H]23)OCO4 | > 100 | > 100 | 99 | 75 | 36 | – | 49 | 32 | 39
17 | CC(=O)Oc1cc2c3c(c1)c1cc4c(cc1c(=O)n3CC2)OCO4 | 50 | 33 | > 100 | 20 | 23 | – | 20 | 29 | 21
18 | O=C1c2cc3c(cc2[C@@H]2[C@H](O)[C@@H](O)C=C4CCN1[C@H]42)OCO3 | > 100 | > 100 | > 100 | > 100 | > 100 | – | > 100 | > 100 | > 100
19 | O=c1c2cc3c(cc2c2cc(O)cc4c2n1CC4)OCO3 | 9 | 48 | > 100 | 38 | 44 | – | 40 | 41 | 49
20 | O[C@@H]1[C@@H](O)[C@H](O)[C@@]2(O)CCN3Cc4cc5c(cc4[C@H]1[C@H]32)OCO5 | > 100 | > 100 | > 100 | 83 | > 100 | – | > 100 | > 100 | > 100
21 | O=C1c2cc3c(cc2[C@@H]2[C@H](O)[C@@H](O)[C@H](O)C4=CCN1[C@H]42)OCO3 | > 100 | > 100 | > 100 | > 100 | > 100 | – | > 100 | > 100 | > 100
22 | CC(C)(C)C(=O)O[C@H]1C=C2CCN3Cc4cc5c(cc4[C@H]([C@@H]1O)[C@@H]23)OCO5 | 36 | 12 | 10 | 5 | 7 | – | 15 | 12 | 9
23 | CCCCCCCCCCCCCCCC(=O)O[C@H]1[C@H]2c3cc4c(cc3CN3CCC(=C[C@@H]1O[Si](C(C)C)(C(C)C)C(C)C)[C@H]23)OCO4 | 25 | 20 | 38 | 38 | 9 | – | 21 | 3 | 13
24 | CCCCCCCCCCCCCCCCCC(=O)O[C@H]1[C@H]2c3cc4c(cc3CN3CCC(=C[C@@H]1O)[C@H]23)OCO4 | 38 | 26 | 34 | 23 | 23 | 3 | 24 | 16 | 8
25 | O=c1c2cc3c(cc2c2cccc4ccn1c42)OCO3 | 27 | > 100 | > 100 | 34 | 96 | – | 19 | 96 | 27
26 | CC(=O)Oc1cc2ccn3c(=O)c4cc5c(cc4c(c1)c23)OCO5 | 7 | 21 | 21 | 5 | 18 | – | 14 | 18 | 5
27 | CC(C)(C)OC(=O)O[C@H]1[C@H]2c3cc4c(cc3CN3CCC(=C[C@@H]1OC(=O)OC(C)(C)C)[C@H]23)OCO4 | 5 | 22 | 20 | 4 | 3 | – | 9 | 4 | 4
28 | CCOC(=O)C[C@@]12C=C[C@@H](OC(C)=O)[C@H]3c4cc5c(cc4CN(CC1)[C@@H]32)OCO5 | > 100 | > 100 | > 100 | 79 | > 100 | – | > 100 | > 100 | > 100
29 | CC(=O)O[C@H]1[C@H]2c3cc4c(cc3CN3CCC(=C[C@@H]1O)[C@H]23)OCO4 | 4 | 3 | 3 | 43 | 3 | – | 11 | 2 | 4
30 | O=C1C=C2CCN3Cc4cc5c(cc4[C@H]([C@@H]1O)[C@@H]23)OCO5 | 35 | 92 | > 100 | 16 | 4 | – | 3 | 38 | 45

From ChEMBL document CHEMBL1921724, “In search of a cytostatic agent derived from the alkaloid lycorine: synthesis and growth inhibitory properties of lycorine derivatives” (Bioorg Med Chem, 2011)
